# Mac1 fbg inh = inhibitors of human CD11b/CD18 binding to fibrinogen; K562 CD11b/CD18 adhesion to fibrinogen, ATPlite luminescence; Mn2+ added to activate the integrin; inhibition, % at 10 µM; 0.54% of 93,000 active;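 active means primary inhibition of 50% or more at 10 µM, then 40% or more on retest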
# sEH activator = increases human soluble epoxide hydrolase activity; P34913; purified human sEH enzymatic activity, activator screen; activation, % at 2 µM; 0.04% of 91,000 active; in the data active means activation above about 37%
# sEH inh = inhibitors of human soluble epoxide hydrolase; 0.34% of 91,000 active; recombinant human sEH enzymatic activity assay; inhibition, % at 2 µM; P34913; in the data active means inhibition above about 80%
# HIV Rev-RRE inh = HIV Rev-RRE protein-RNA interaction inhibition. AID 704. inhibition, % at 8 µM. P05866. 0.79% of 97,000 active. Rev peptide-RRE RNA binding, FRET;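 active means inhibition above the screen-wide mean plus 3 SD, cut at about 35% in these data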;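 further: 0% = median DMSO wells and 100% = median Neomycin B control wells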
# Target sequence (P05866 whole entry, looked up): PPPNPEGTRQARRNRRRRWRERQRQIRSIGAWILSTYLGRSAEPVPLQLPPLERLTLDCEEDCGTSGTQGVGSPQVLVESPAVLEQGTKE
#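 System: Cy5-labelled duplex RRE RNA binding fluorescein-labelled HIV Rev peptide; Signal: fluorescein-to-Cy5 FRET, 480 nm excitation; Also added: labelled Rev peptide; Compound: one concentration, 8 µM nominal; Buffer or medium: HEPES pH 7.5 salt buffer with EDTA; Read-out: % inhibition of FRET ratio versus controls; Schedule: 5 min preincubation and 15 min binding, 25 °C.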
# Smad3 inh = inhibitors of human Smad3 transcription factor binding; P84022; TR-FRET Smad3/Dy647-FoxH1 peptide binding, europium anti-His; inhibition, % at 25 µM; 0.29% of 88,000 active; AID 630;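 active means compounds that reduce the energy-transfer binding signal between the protein and its labelled peptide by more than half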;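 further: 0% = Smad3 plus labelled peptide maximal FRET and 100% = peptide-only background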
# CD11b adhes enh = enhancers of human CD11b/CD18 binding to fibrinogen; P05107+P11215; K562 CD11b/CD18 adhesion to fibrinogen, ATPlite luminescence; activation, % at 10 µM; 0.07% of 93,000 active; AID 1499;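 active means 10 µM primary screen giving 50% or more activity, confirmed by 40% or more on retest at that dose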
# Starred values were filed as active, the others as inactive; nt = not tested or not shown; [ ] = dose if it differs, or a comment. Rows were chosen to be rich in hits. Some 1.6% of all compounds tested hit in one or more screens of this group.
SMILES,Mac1 fbg inh,sEH activator,sEH inh,HIV Rev-RRE inh,Smad3 inh,CD11b adhes enh
CCC1=NNc2cccc3c(OC)ccc1c23,-14,-9,9,1,65*[fluorescence artefact?],65
O=C(CSC1=NCCS1)Nc1ccnc2ccccc12,100*,nt,nt,nt,4,-10
O=C1c2ccccc2C(=O)c2c1ccc(N1C(=O)c3ccccc3C1=O)c2-c1c(N2C(=O)c3ccccc3C2=O)ccc2c1C(=O)c1ccccc1C2=O,nt,nt,nt,nt,37,nt
Cc1cc(Nc2ccccc2)nc(NCc2ccccc2)n1,100,nt,nt,nt,nt,-10
O=C(O)/C=C1\NC(=O)c2ccccc21,nt,20,-19,1,nt,nt
Cc1c(Cl)cccc1NC(=S)NNc1ncc(C(F)(F)F)cc1Cl,90*,-2,2,1,-5,-10
O=C1c2ccccc2-c2cc([N+](=O)[O-])c([N+](=O)[O-])cc21,nt,nt,nt,nt,52*,nt
O=C(Cc1csc(N2CCOCC2)n1)N/N=C/c1ccc(Cl)cc1Cl,55*,-79,80,9,nt,-3
COC(=O)C1Sc2[nH]c(=O)sc2C(c2ccc(Cl)cc2)C1C(=O)OC (configuration not stated),-9,nt,nt,1,-2,-1
NC(N)=NC(N)=Nc1c(F)c(F)c(F)c(F)c1F,nt,nt,nt,nt,56*,nt
c1ccc2c(c1)OCC(CNc1ncnc3sccc13)O2 (configuration not stated),100*,nt,nt,nt,nt,-8
Cc1cc(Cl)c(S(=O)(=O)N2CCCCCC2)cc1OCC(=O)NC1CCCCC1,77*,6,-7,8,9,-5
CCCN1C(=O)/C(=C/c2c(NCCCOCC)nc3c(C)cccn3c2=O)SC1=S,14,-2,1,76*,nt,16
O=C(O)CCC(=O)Nc1nnc(C(F)(F)F)s1,-17,nt,nt,6,4,1
CCN(CC)S(=O)(=O)c1cc([N+](=O)[O-])ccc1NNC(=O)Nc1ccc(Cl)c(Cl)c1,99*,-35,37,15,-5,-5
COc1ccc(S(=O)(=O)Nc2nc3ccccc3nc2Nc2ccc3c(c2)OCO3)cc1,40,nt,nt,nt,nt,-3
O=C(O)CCCSc1nc2ccccc2s1,nt,nt,nt,nt,-5,nt
Cc1cccn2c(=O)c(C=Nc3ccccc3)c(NCc3ccco3)nc12,-5,8,-9,6,6,-3
COC(=O)c1c(NC(=S)Nc2ccc(F)cc2[N+](=O)[O-])sc2c1CCCCC2,86*,nt,nt,nt,nt,-5
COC(=O)CC[C@@H](C)[C@@H]1CC[C@@H]2[C@H]3CC[C@H]4C[C@@H](O)CC[C@]4(C)[C@@H]3CC[C@]21C,nt,nt,nt,nt,37,nt
Cn1c(=S)c2[nH]c(SCCN3C(=O)c4ccccc4C3=O)nc2n(C)c1=O,nt,nt,nt,nt,-26,nt
Cc1cc2sc(C)[n+](CCCOS(=O)(=O)O)c2cc1C,nt,nt,nt,nt,-3,nt
CN1CCCc2cc3c(C(F)(F)F)cc(=O)oc3nc21,-5,-2,5,71*,6,2
CN1CCN(CN2C(=O)[C@H]3[C@H]4C=C[C@@H]([C@@H]3C2=O)[C@H]2[C@@H]3C(=O)N(CN5CCN(C)CC5)C(=O)[C@@H]3[C@@H]42)CC1,nt,nt,nt,nt,57*,nt
CC(C)CCNC(=O)C(c1cccnc1)N(CCc1ccccc1)C(=O)Cn1nnc2ccccc21 (configuration not stated),nt,0,-2,7,55*,nt
SMILES,Mac1 fbg inh,sEH activator,sEH inh,HIV Rev-RRE inh,Smad3 inh,CD11b adhes enh
CCOc1ccc(C(=O)NCc2cccnc2)cc1,11,-9,7,3,-1,5
N#C/C(=C\c1ccc([N+](=O)[O-])o1)c1nc2ccccc2[nH]1,-21,nt,nt,nt,nt,98
COC(=O)COc1ccc(S(=O)(=O)NCc2ccncc2)cc1,80*,-21,23,4,-3,-4
CCc1nnc(NC(=O)c2ccc(Cl)c(S(=O)(=O)N3CCc4ccccc43)c2)s1,86*,-17,18,7,nt,-2
Nc1nc(SCC(=O)C2CCC(Br)CC2)c2[nH]cnc2n1 (configuration not stated),nt,nt,nt,nt,8,nt
CCCn1c(=O)c(C(=O)Nc2cnccn2)c(O)c2ccccc21,-3,nt,nt,nt,4,-1
Cc1cc(C)cc(NC(=O)N2CCC(c3nc4ccccc4o3)CC2)c1,-1,-17,18,13,8,-4
CCC(NC(=O)Nc1nnc(C(F)(F)F)s1)(C(F)(F)F)C(F)(F)F,107*,nt,nt,3,2,-9

# Source: PubChem BioAssay
